pEC50, pIC50: −log10 of the molar value.
Assays:
[1] = biological target: Replicase polyprotein 1ab (Severe acute respiratory syndrome coronavirus 2, UniProt P0DTD1); test: Inhibition of recombinant SARS-CoV-2 3CLpro using Dacyl-KTSAVLQSGFRKME-Edans as substrate preincubated for 10 mins followed by substrate addition measured for 5 mins by FRET assay
[2] = Oral bioavailability in ICR mouse at 20 mg/kg measured for 24 hrs by LC-MS/MS analysis; assay type: ADME, organism-based; details: in vivo
Summary of the method: (§1)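 ICR mice, three per group, randomly assigned, received a single 20 mg/kg oral dose, with a parallel 10 mg/kg IV group for bioavailability. Blood was sampled at 0.25, 0.5, 1, 2, 4, 6, 8 and 24 h. Plasma was protein-precipitated with MeOH plus internal standard and quantified by LC-MS/MS. Parameters came from non-compartmental analysis.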

[3] = AUC (0 to infinity) in ICR mouse at 20 mg/kg, po measured for 24 hrs by LC-MS/MS analysis; assay type: ADME, organism-based; details: in vivo; summary of the method: as §1
[4] = AUC (0 to t) in ICR mouse at 20 mg/kg, po measured for 24 hrs by LC-MS/MS analysis; assay type: ADME, organism-based; details: in vivo; summary of the method: as §1
[5] = Cmax in ICR mouse at 20 mg/kg, po measured for 24 hrs by LC-MS/MS analysis; assay type: ADME, organism-based; details: in vivo; summary of the method: as §1
[6] = Half life in ICR mouse at 20 mg/kg, po measured for 24 hrs by LC-MS/MS analysis; assay type: ADME, organism-based; details: in vivo; summary of the method: as §1
[7] = AUC (0 to infinity) in ICR mouse at 10 mg/kg, iv measured for 24 hrs by LC-MS/MS analysis; assay type: ADME, organism-based; details: in vivo
Summary of the method: (§2)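 Male/female unspecified ICR mice, three per group, randomly assigned, given a single intravenous dose of 10 mg/kg. Whole blood was drawn at 0.083, 0.25, 0.5, 1, 2, 4, 8 and 24 h. Plasma (20 μL) was precipitated with MeOH containing internal standard, then analysed by LC-MS/MS. Parameters came from non-compartmental analysis.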

[8] = AUC (0 to t) in ICR mouse at 10 mg/kg, iv measured for 24 hrs by LC-MS/MS analysis; assay type: ADME, organism-based; details: in vivo; summary of the method: as §2
[9] = Half life in ICR mouse at 10 mg/kg, iv measured for 24 hrs by LC-MS/MS analysis; assay type: ADME, organism-based; details: in vivo; summary of the method: as §2
[10] = biological target: Procathepsin L (Homo sapiens) (UniProt P07711); test: Inhibition of cathepsin L (unknown origin) using Z-FR-AMC at 20 uM as substrate measured for 10 mins by fluorescence based assay relative to control
Sequence of Procathepsin L (Homo sapiens) (P07711 114-333 limits assumed): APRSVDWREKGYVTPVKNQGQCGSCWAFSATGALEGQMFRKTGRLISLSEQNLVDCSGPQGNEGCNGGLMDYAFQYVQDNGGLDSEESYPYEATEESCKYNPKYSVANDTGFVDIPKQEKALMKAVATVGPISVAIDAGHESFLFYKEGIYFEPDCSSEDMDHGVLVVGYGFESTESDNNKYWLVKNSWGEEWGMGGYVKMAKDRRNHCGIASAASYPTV

[11] = biological target: Chymotrypsinogen A (Bos taurus) (UniProt P00766); test: Inhibition of bovine pancreatic alpha-chymotrypsin using N-succinyl-AAPF-AMC as substrate at 20 uM preincubated for 10 mins followed by substrate addition measured for 10 mins by fluorescence based assay relative to control; details: time 20.0 min
Summary of the method: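 Chymotrypsin (5 nM final) was preincubated 10 min with 20 μM compound in PBS, pH 7.4. The reaction was started with N-succinyl-AAPF-AMC (10 μM final). Fluorescence (ex 380/em 460 nm) was read every 1 min for 10 min.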

[12] = Selectivity index, ratio of CC50 for African green monkey Vero E6 cells to EC50 for SARS-CoV-2 WIV04 infected in African green monkey Vero E6 cells; assay type: toxicity; details: read-out: Ratio CC50/EC50
Vero C1008 = test: Cytotoxicity against African green monkey Vero E6 cells incubated for 48 hrs by Luminescent cell viability assay; assay type: toxicity, cell-based; details: chlorocebus sabaeus, vero c1008, 48 h
Summary of the method: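 Vero E6 cells were seeded at 2.5 × 10³/well and grown 48 h, then exposed to compound at 0.5–200 μM for a further 48 h (n = 3). Viability was read by a luminescent cell-viability reagent after 10 min. Values came from curve fitting.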

SARS-CoV-2 = test: Antiviral activity against SARS-CoV-2 WIV04 infected in African green monkey Vero E6 cells assessed as reduction in viral replication preincubated cells for 1 hr followed by viral infection for 24 hrs by real-time fluorescence quantitative PCR method; assay type: functional, organism-based; details: Severe acute respiratory syndrome coronavirus 2, WIV04, Vero C1008

Row | SMILES | pIC50 [1] | F [2] [%] | AUC [3] [ng·h/mL] | AUCt [4] [ng·h/mL] | Cmax [5] [ng/mL] | t1/2 [6] [min] | AUC [7] [ng·h/mL] | AUCt [8] [ng·h/mL] | t1/2 [9] [min] | other results
1 | CN(C)S(=O)(=O)N[C@H](C(=O)N1[C@@H]2CC[C@@H](C2)[C@H]1C(=O)N[C@@H](C[C@@H]1CCNC1=O)C(=O)c1nc2ccccc2s1)C(C)(C)C | 6.23 | – | – | – | – | – | – | – | – | –
2 | CC(C)(C)[C@H](NC(=O)C(F)(F)F)C(=O)N1[C@@H]2CC[C@@H](C2)[C@H]1C(=O)N[C@@H](C[C@@H]1CCNC1=O)C(=O)c1nc2ccccc2s1 | 6.96 | 47.25 | 2161 | 2155 | 1597 | 54.6 | 2284 | 2281 | 28.2 | –
3 | [2H]C([2H])([2H])C(=O)N[C@H](C(=O)N1[C@@H]2CC[C@@H](C2)[C@H]1C(=O)N[C@@H](C[C@@H]1CCNC1=O)C(=O)c1nc2ccccc2s1)C(C)(C)C | 6.28 | – | – | – | – | – | – | – | – | –
4 | CC(C)(C)OC(=O)N[C@H](C(=O)N1[C@@H]2CC[C@@H](C2)[C@H]1C(=O)N[C@@H](C[C@@H]1CCNC1=O)C(=O)c1nc2ccccc2s1)C(C)(C)C | 5.30 | – | – | – | – | – | – | – | – | –
5 | O=C1NCC[C@H]1C[C@H](NC(=O)[C@@H]1[C@H]2CC[C@H](C2)N1C(=O)[C@@H](NS(=O)(=O)C(F)(F)F)C12CC3CC(CC(C3)C1)C2)C(=O)c1nc2ccccc2s1 | 5.78 | 48.1 | 33207 | 32473 | 9327 | 126 | 34308 | 33780 | 82.8 | inhibition [10]: 27%; inhibition [11]: 55.8%; selectivity ratio [12]: 300; CC50 (Vero C1008): 54000 nM; pEC50 (SARS-CoV-2): 6.74
6 | CC(C)(C)[C@H](NC(=O)C(F)(F)F)C(=O)N1C[C@H]2[C@@H]([C@H]1C(=O)N[C@H](C#N)C[C@@H]1CCNC1=O)C2(C)C [NIRMATRELVIR] | – | 22.85 | 1029 | 1023 | 1819 | 30.6 | 2241 | 2240 | 25.2 | CC50 (Vero C1008): > 500000 nM
7 | COc1ccc(C[C@H](NS(=O)(=O)C(F)(F)F)C(=O)N2[C@@H]3CC[C@@H](C3)[C@H]2C(=O)N[C@@H](C[C@@H]2CCNC2=O)C(=O)c2nc3ccccc3s2)cc1 | 5.27 | – | – | – | – | – | – | – | – | –
8 | CC(C)(F)C(=O)N[C@H](C(=O)N1[C@@H]2CC[C@@H](C2)[C@H]1C(=O)N[C@@H](C[C@@H]1CCNC1=O)C(=O)c1nc2ccccc2s1)C(C)(C)C | 5.90 | – | – | – | – | – | – | – | – | –
9 | O=C1NCC[C@H]1C[C@H](NC(=O)[C@@H]1[C@H]2CC[C@H](C2)N1C(=O)[C@H](CC1CCCCC1)NS(=O)(=O)C(F)(F)F)C(=O)c1nc2ccccc2s1 | 5.29 | – | – | – | – | – | – | – | – | –
10 | CC(C)(C)[C@H](NS(=O)(=O)C(F)(F)F)C(=O)N1[C@@H]2CC[C@@H](C2)[C@H]1C(=O)N[C@@H](C[C@@H]1CCNC1=O)C(=O)c1nc2ccccc2s1 | 6.06 | 67.98 | 5153 | 5143 | 3342 | 45.6 | 3857 | 3783 | 44.4 | selectivity ratio [12]: 429; CC50 (Vero C1008): 137000 nM; pEC50 (SARS-CoV-2): 6.49
11 | CC(C)(C)OC[C@H](NS(=O)(=O)C(F)(F)F)C(=O)N1[C@@H]2CC[C@@H](C2)[C@H]1C(=O)N[C@@H](C[C@@H]1CCNC1=O)C(=O)c1nc2ccccc2s1 | 5.56 | – | – | – | – | – | – | – | – | –

Source: ChEMBL document CHEMBL5620366, “Design, synthesis and biological evaluation of peptidomimetic benzothiazolyl ketones as 3CLpro inhibitors against SARS-CoV-2” (Eur J Med Chem, 2023)
